According to ChEMBL document CHEMBL1147441, “A new series of potent oxindole inhibitors of CDK2” (Bioorg Med Chem Lett, 2004):
pIC50: −log10 of the molar value.

Tests used:
[1] = target: Cyclin-dependent kinase 2/cyclin E (Homo sapiens, UniProt P24941); test: In vitro inhibition of recombinant Cyclin Dependent Kinase-2/Cyclin E.; type: protein-complex assay
SW480 = test: In vitro inhibition of SW480 (human colon cancer) cell proliferation.; type: functional, cell-based
In short: (§1)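 MTT-based proliferation assay run on tumour cells. IC50 values were taken from a single experiment.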

MDA-MB-435 = test: In vitro inhibition of MDA MB 435 (human breast cancer) cell proliferation.; type: functional, cell-based; in short: as §1

SMILES	pIC50 [1]	pIC50 (SW480)	pIC50 (MDA-MB-435)
COc1cc[nH]c1/C=C1\C(=O)Nc2ccc(F)c(C#C[C@H](N)CO)c21	8.52	6.57	6.49
COc1cc[nH]c1/C=C1\C(=O)Nc2ccc(F)c(C#CC3(O)CCOCC3)c21	8.40	6.54	6.22
COc1cc[nH]c1/C=C1\C(=O)Nc2ccc(F)c(C#C[C@H](C)O)c21	7.59	6.40	6.72
COc1cc[nH]c1/C=C1\C(=O)Nc2ccc(F)c(C#C[C@@H](O)[C@@H](N)[C@@H](C)O)c21	–	6.85	6.40
CNCC#Cc1c(F)ccc2c1/C(=C/c1[nH]ccc1OC)C(=O)N2	8.40	6.82	6.31

Results, then the compound that gave them:

pIC50 [1]	pIC50 (SW480)	pIC50 (MDA-MB-435)	SMILES
8.15	6.85	6.45	CN[C@H](C#Cc1c(F)ccc2c1/C(=C/c1[nH]ccc1OC)C(=O)N2)[C@@H](C)O
8.40	7.10	6.52	CN[C@@H](C#Cc1c(F)ccc2c1/C(=C/c1[nH]ccc1OC)C(=O)N2)CO
8.10	7.00	6.46	CN[C@H](C#Cc1c(F)ccc2c1/C(=C/c1[nH]ccc1OC)C(=O)N2)CO
8.40	7.36	7.20	COc1cc[nH]c1/C=C1\C(=O)Nc2ccc(F)c(C#C[C@@H]3C[C@@H](O)CN3)c21
8.40	6.96	6.89	COc1cc[nH]c1/C=C1\C(=O)Nc2ccc(F)c(C#CC(O)CN)c21 (configuration not stated)
7.68	6.89	6.96	COc1cc[nH]c1/C=C1\C(=O)Nc2ccc(F)c(C#C[C@@H](C)O)c21
